Measurements reported in ChEMBL document CHEMBL2150931, “Design, synthesis, and biological activity of a novel series of human sirtuin-2-selective inhibitors” (J Med Chem, 2012).

Tests used:
[1] = target: T1, NAD-dependent protein deacetylase sirtuin-2 (Homo sapiens, UniProt Q8IXJ6); test: Inhibition of human recombinant SIRT2 using Fluor de Lys-SIRT as substrate incubated for 60 mins prior to substrate addition measured after 60 mins by fluorimetric analysis
T1 sequence (Q8IXJ6 whole entry): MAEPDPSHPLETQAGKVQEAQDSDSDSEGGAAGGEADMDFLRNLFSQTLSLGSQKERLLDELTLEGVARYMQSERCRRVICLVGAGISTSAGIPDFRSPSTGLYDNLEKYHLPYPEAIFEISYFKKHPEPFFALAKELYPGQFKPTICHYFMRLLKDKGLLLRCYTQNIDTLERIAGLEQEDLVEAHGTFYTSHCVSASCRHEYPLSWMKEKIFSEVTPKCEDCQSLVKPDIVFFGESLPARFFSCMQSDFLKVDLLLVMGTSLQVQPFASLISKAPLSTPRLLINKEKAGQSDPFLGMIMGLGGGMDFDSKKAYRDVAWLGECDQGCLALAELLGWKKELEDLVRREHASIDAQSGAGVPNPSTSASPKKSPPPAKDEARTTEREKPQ
Procedure, shortened: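 Human recombinant SIRT2 preincubated with 1 mM NAD⁺ and serial compound dilutions for 60 min at 37 °C, then 25 μM Fluor de Lys-SIRT substrate added. Reaction stopped at 60 min with Developer II containing nicotinamide. Fluorescence read 45 min later at ex 360/em 460 nm. % inhibition taken against control wells. IC₅₀ obtained by regression of log[Inh] vs logit % inhibition; means of ≥3 experiments.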

[2] = target: T2, NAD-dependent protein deacetylase sirtuin-1 (Homo sapiens, UniProt Q96EB6); test: Inhibition of human recombinant SIRT1 using Fluor de Lys-SIRT as substrate incubated for 60 mins prior to substrate addition measured after 60 mins by fluorimetric analysis
T2 sequence (Q96EB6 whole entry): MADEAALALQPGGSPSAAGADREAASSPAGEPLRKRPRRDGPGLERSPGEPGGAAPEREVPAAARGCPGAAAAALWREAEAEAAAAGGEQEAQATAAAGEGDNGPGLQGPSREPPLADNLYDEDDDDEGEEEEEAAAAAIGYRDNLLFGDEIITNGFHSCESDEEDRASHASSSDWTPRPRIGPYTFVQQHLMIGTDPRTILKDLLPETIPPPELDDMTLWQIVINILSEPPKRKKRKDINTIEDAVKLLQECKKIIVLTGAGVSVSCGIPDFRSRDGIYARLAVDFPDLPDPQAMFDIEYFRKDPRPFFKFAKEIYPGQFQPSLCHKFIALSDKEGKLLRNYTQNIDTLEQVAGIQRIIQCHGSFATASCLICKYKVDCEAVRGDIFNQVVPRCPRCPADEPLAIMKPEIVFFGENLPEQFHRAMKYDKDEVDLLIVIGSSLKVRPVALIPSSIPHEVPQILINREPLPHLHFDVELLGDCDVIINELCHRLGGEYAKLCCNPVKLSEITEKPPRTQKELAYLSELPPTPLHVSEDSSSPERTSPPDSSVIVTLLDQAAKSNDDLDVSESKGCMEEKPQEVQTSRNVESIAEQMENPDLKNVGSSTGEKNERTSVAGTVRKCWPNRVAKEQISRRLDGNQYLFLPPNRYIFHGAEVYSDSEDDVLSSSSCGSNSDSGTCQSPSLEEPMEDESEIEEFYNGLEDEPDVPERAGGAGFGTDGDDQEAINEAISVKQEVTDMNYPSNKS
Procedure, shortened: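 Human recombinant SIRT1 run the same way: 60 min at 37 °C with 1 mM NAD⁺ and serial compound dilutions, then 25 μM Fluor de Lys-SIRT substrate for 60 min. Stopped with nicotinamide-containing Developer II and read 45 min later at ex 360/em 460 nm. IC₅₀ from logit regression of % inhibition vs control; means of ≥3 experiments.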

[3] = target: T3, NAD-dependent protein deacetylase sirtuin-3, mitochondrial (Homo sapiens, UniProt Q9NTG7); test: Inhibition of human recombinant SIRT3 using Fluor de Lys-SIRT as substrate incubated for 60 mins prior to substrate addition measured after 60 mins by fluorimetric analysis
T3 sequence (Q9NTG7 whole entry): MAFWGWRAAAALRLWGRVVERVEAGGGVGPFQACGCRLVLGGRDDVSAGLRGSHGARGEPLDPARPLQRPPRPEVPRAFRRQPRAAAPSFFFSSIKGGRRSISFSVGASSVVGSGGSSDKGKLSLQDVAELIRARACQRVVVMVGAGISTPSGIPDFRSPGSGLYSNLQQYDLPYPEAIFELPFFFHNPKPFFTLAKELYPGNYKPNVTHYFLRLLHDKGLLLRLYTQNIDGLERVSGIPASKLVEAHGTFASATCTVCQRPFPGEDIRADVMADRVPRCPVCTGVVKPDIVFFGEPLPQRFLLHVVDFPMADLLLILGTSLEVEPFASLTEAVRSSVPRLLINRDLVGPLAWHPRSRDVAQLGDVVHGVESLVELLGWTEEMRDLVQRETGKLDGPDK

| SMILES | IC50 [1] | IC50 [2] | IC50 [3] |
| --- | --- | --- | --- |
| NC(=O)c1ccccc1Nc1cccc(OCCc2ccc(C(F)(F)F)cc2)c1 | 1.4 µM | > 100 µM |  |
| CC(C)(C)c1ccc(Nc2ccccc2C(N)=O)cc1 | > 100 µM |  |  |
| Cc1cccc(Nc2ccccc2C(N)=O)c1 | 72 µM |  |  |
| Cc1cccc(CCOc2cccc(Nc3ccccc3C(N)=O)c2)c1 | 1.8 µM | > 100 µM |  |
| NC(=O)c1ccccc1Nc1cccc(OCCc2ccc(F)cc2)c1 | 2.7 µM | > 100 µM |  |
| NC(=O)c1ccccc1Nc1cccc(OCCc2ccccc2Br)c1 | 1.1 µM | > 100 µM |  |
| NC(=O)c1ccccc1Nc1cccc(OCCc2ccccc2Cl)c1 | 1.5 µM | > 100 µM |  |
| NC(=O)c1ccccc1Nc1cccc(CCO)c1 | > 100 µM |  |  |
| NC(=O)c1ccccc1Nc1cccc(OCCc2cccc(F)c2)c1 | 0.57 µM | > 100 µM | > 300 µM |
| Cc1ccc(CCOc2cccc(Nc3ccccc3C(N)=O)c2)cc1 | 1.6 µM | > 100 µM |  |
| COC(=O)c1cccc(Nc2ccccc2C(N)=O)c1 | > 100 µM | > 100 µM |  |
| CN(c1ccccc1)c1ccccc1C(N)=O | > 100 µM | 75 µM |  |
| NC(=O)c1ccccc1Nc1cccc(OCCc2cccc(Cl)c2)c1 | 2 µM | > 100 µM |  |
| COC(=O)/C=C/c1cccc(Nc2ccccc2C(N)=O)c1 | 32 µM |  |  |
| COC(=O)CCc1cccc(Nc2ccccc2C(N)=O)c1 | 93 µM |  |  |
| CC(C)COc1cccc(Nc2ccccc2C(N)=O)c1 | 30 µM | > 300 µM |  |
| NC(=O)c1ccccc1Nc1cccc(C(F)(F)F)c1 | 100 µM |  |  |
| N#Cc1ccc(Nc2ccccc2C(N)=O)cc1 | 93 µM |  |  |
| NC(=O)c1ccccc1Oc1ccccc1 | > 100 µM | > 100 µM |  |

| SMILES | IC50 [1] | IC50 [2] | IC50 [3] |
| --- | --- | --- | --- |
| NC(=O)c1ccccc1Nc1cccc(OCCc2cccc(Br)c2)c1 | 3.4 µM | > 100 µM |  |
| NC(=O)c1ccccc1NCc1ccccc1 | > 100 µM |  |  |
| NC(=O)c1ccccc1Nc1ccc(C(F)(F)F)cc1 | 69 µM |  |  |
| NC(=O)c1ccccc1Nc1ccc(NC(=O)C2CCNCC2)cc1 | 53 µM | > 100 µM |  |
| NC(=O)c1ccccc1Nc1cccc(OCCCc2ccccc2)c1 | 4.3 µM | > 300 µM |  |
| NC(=O)c1ccccc1Nc1cccc(OCCc2ccccc2F)c1 | 2 µM | > 100 µM |  |
| NC(=O)c1ccccc1Nc1cccc(OCCc2ccc(Cl)cc2)c1 | 0.83 µM | > 100 µM |  |
| NC(=O)c1ccccc1Nc1cccc(OCC2CCCCC2)c1 | 24 µM | 210 µM |  |
| O=C(O)c1ccccc1Nc1ccccc1 [FENAMIC ACID] | > 100 µM | 68 µM |  |
| NC(=O)c1ccccc1Nc1cccc(OCCc2ccc(Br)cc2)c1 | 1.2 µM | > 100 µM |  |
| NC(=O)c1ccccc1Nc1cccc(CO)c1 | > 100 µM |  |  |
| NC(=O)c1ccccc1Nc1cccc(/C=C/C(=O)O)c1 | > 100 µM |  |  |
| NC(=O)c1ccccc1Nc1cccc(OCCc2cccc(C(F)(F)F)c2)c1 | 2.1 µM | > 100 µM |  |
| NC(=O)c1ccccc1Nc1ccc(NC(=O)C2CCCCC2)cc1 | 25 µM | > 100 µM |  |
| NC(=O)c1ccccc1Nc1cccc(OCCc2ccccc2C(F)(F)F)c1 | 3.1 µM | > 100 µM |  |
| Cc1ccccc1CCOc1cccc(Nc2ccccc2C(N)=O)c1 | 1.8 µM | > 100 µM |  |
| CNC(=O)c1ccccc1Nc1ccccc1 | > 100 µM | > 100 µM |  |
| NC(=O)c1ccccc1Sc1ccccc1 | > 100 µM |  |  |
| NC(=O)c1ccccc1Nc1cccc(CCC(=O)O)c1 | > 100 µM | 93 µM |  |

Now from value to compound:

| IC50 [1] | IC50 [2] | IC50 [3] | SMILES |
| --- | --- | --- | --- |
| 33 µM |  |  | NC(=O)c1ccccc1Nc1cccc(-c2ccccc2)c1 |
| > 100 µM | > 100 µM |  | CC(C)C(=O)Nc1ccc(Nc2ccccc2C(N)=O)cc1 |
| > 100 µM |  |  | CSc1ccc(Nc2ccccc2C(N)=O)cc1 |
| > 100 µM | > 100 µM |  | NC(=O)c1ccccc1Nc1ccc(NC(=O)c2ccccn2)cc1 |
| 83 µM | > 100 µM |  | COC(=O)c1ccc(Nc2ccccc2C(N)=O)cc1 |
| 39 µM | > 100 µM |  | NC(=O)c1ccccc1Nc1cccc(C(=O)NCc2ccccc2)c1 |
| > 100 µM | > 100 µM |  | CN(C)C(=O)c1ccccc1Nc1ccccc1 |
| 25 µM |  |  | NC(=O)c1ccccc1Nc1cccc(Oc2ccccc2)c1 |
| > 100 µM | > 100 µM |  | CN(C(=O)Cc1ccccc1)c1cccc(Nc2ccccc2C(N)=O)c1 |
| > 100 µM | > 100 µM |  | NC(=O)c1ccccc1Nc1ccc(NC(=O)c2ccncc2)cc1 |
| > 100 µM | > 100 µM |  | NC(=O)c1ccccc1Nc1ccc(-c2ccccc2)cc1 |
| 77 µM | > 100 µM |  | CC(=O)Nc1ccc(Nc2ccccc2C(N)=O)cc1 |
| > 300 µM | > 100 µM |  | NC(=O)c1ccccc1Nc1ccc(/C=C/c2ccccc2)cc1 |
| 40 µM | > 100 µM |  | CN(Cc1ccccc1)C(=O)c1cccc(Nc2ccccc2C(N)=O)c1 |
| 57 µM | > 100 µM |  | NC(=O)c1ccccc1Nc1cccc(NC(=O)c2ccccc2)c1 |
| > 100 µM |  |  | NC(=O)c1ccccc1Nc1ccccc1 [ANILINOBENZAMIDE] |
| 54 µM | > 300 µM |  | NC(=O)c1ccccc1Nc1cccc(OCc2ccccc2)c1 |
| 80 µM | > 100 µM |  | COc1ccc(Nc2ccccc2C(N)=O)cc1 |

| IC50 [1] | IC50 [2] | IC50 [3] | SMILES |
| --- | --- | --- | --- |
| 83 µM | > 100 µM |  | NC(=O)c1ccccc1Nc1cccc(C(=O)Nc2ccccc2)c1 |
| > 100 µM | > 100 µM |  | CN(C(=O)c1cccc(Nc2ccccc2C(N)=O)c1)c1ccccc1 |
| 38 µM | > 100 µM |  | NC(=O)c1ccccc1Nc1ccc(NC(=O)c2cccnc2)cc1 |
| > 100 µM | 56 µM |  | NC(=O)c1ccccc1Nc1ccc(Cl)cc1 |
| 88 µM | > 100 µM |  | NC(=O)c1ccccc1Nc1ccc(CCc2ccccc2)cc1 |
| 74 µM | > 100 µM |  | NC(=O)c1ccccc1Nc1cccc(NC(=O)Cc2ccccc2)c1 |
| > 100 µM | > 100 µM |  | NC(=O)c1ccccc1Nc1ccc2ccccc2c1 |
| > 300 µM | > 100 µM |  | CN(C(=O)c1ccccc1)c1ccc(Nc2ccccc2C(N)=O)cc1 |
| 17 µM | > 100 µM |  | NC(=O)c1ccccc1Nc1ccc(NC(=O)c2ccccc2)cc1 |
| > 100 µM |  |  | NC(=O)c1ccccc1Nc1ccc(C(=O)O)cc1 |
| 20 µM | > 100 µM |  | NC(=O)c1ccccc1Nc1ccc(/C=C\c2ccccc2)cc1 |
| > 100 µM | > 100 µM |  | NC(=O)c1ccccc1Nc1ccc(Oc2ccccc2)cc1 |
| 60 µM | > 100 µM |  | Cc1ccc(Nc2ccccc2C(N)=O)cc1 |
| > 100 µM | > 100 µM |  | NC(=O)c1ccccc1Nc1cccc(C(=O)O)c1 |
| 23 µM | > 100 µM |  | NC(=O)c1ccccc1Nc1ccc(C(=O)Nc2ccccc2)cc1 |
| 69 µM | > 100 µM |  | CN(C(=O)c1ccc(Nc2ccccc2C(N)=O)cc1)c1ccccc1 |
| > 100 µM | > 100 µM |  | CN(C(=O)c1ccccc1)c1cccc(Nc2ccccc2C(N)=O)c1 |
